Calls of active or inactive are those of the source. The rule behind the calls is not given here.
Legend:
[1] = Retention time of the compound by HPLC method; type: physicochemical
How it was run: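 Reversed-phase HPLC with a gradient of acetonitrile and water, both containing 0.1% formic acid, at 1 mL/min. Gradient ran 5% to 95% acetonitrile over 0–15 min, then held at 95% from 15 to 25 min. Injection volume 50 µL.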

[2] = Half life in human plasma by HPLC analysis; type: ADME, cell-free
How it was run: (§1)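 Co-prodrug diluted into human or mouse plasma and incubated at 37 °C. Sampled at 0.5, 1, 2, 3, 4, 5 and 6 h. Each aliquot quenched with an equal volume of cold acetonitrile and centrifuged. Supernatant analysed by RP-HPLC, with compounds quantified against an external-standard concentration–area curve.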

[3] = Half life in mouse plasma by HPLC analysis; type: ADME, cell-free; how it was run: as §1
NCI/ADR-RES = experiment: Cytotoxicity against human MCF7/ADR cells after 72 hrs by SRB assay; type: functional, cell-based
MCF7 = experiment: Cytotoxicity against human MCF7 cells after 72 hrs by SRB assay; type: functional, cell-based; conditions: MCF7, 72 h
HCT-116 = experiment: Cytotoxicity against human HCT-116 cells after 72 hrs by SRB assay; type: functional, cell-based; conditions: HCT-116, 72 h
[4] = Stability in PBS at pH 6 assessed as compound remaining after 24 hrs by HPLC analysis; type: physicochemical; conditions: read-out: Stabilty
How it was run: (§2)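 Co-prodrug stock diluted in 10 mM PBS at pH 7.4 or 6.0 and held at 37 °C. Sampled at 0.5, 1, 2, 3, 4, 6, 12 and 24 h. Intact co-prodrug, released PTX and released SAHA resolved by RP-HPLC. Amounts taken from external-standard concentration curves.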

[5] = molecular target: T1, Histone deacetylase (Homo sapiens) (UniProt Q13547+O15379+Q9UBN7+Q92769+Q9UQL6+Q8WUI4+Q9BY41+Q96DB2+P56524+Q9UKV0+Q969S8); experiment: Inhibition of HDAC in human MCF7 cells assessed as increase in tubulin acetylation measured after 10 to 24 hrs by Western blot analysis; type: cell-based; conditions: time hrs 10-24
How it was run: (§3)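 Cells in logarithmic phase seeded in 6-well plates and cultured overnight. Compound exposure at 37 °C for 10 h and 24 h, with untreated cells as control. Cells lysed in RIPA buffer and lysates boiled. Proteins separated by SDS-PAGE and semidry-transferred to nitrocellulose. Membranes probed with primary antibody overnight at 4 °C, then HRP-conjugated secondary antibody for 1 h at room temperature. Detection by chemiluminescence imaging.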

[6] = molecular target: T1, Histone deacetylase (Homo sapiens); experiment: Inhibition of HDAC in human MCF7/ADR cells assessed as increase in tubulin acetylation measured after 10 to 24 hrs by Western blot analysis; type: cell-based; conditions: NCI/ADR-RES, time hrs 10-24; how it was run: as §3
[7] = Drug degradation in PBS assessed as PTX release at pH 7.4 after 48 hrs by HPLC analysis; conditions: buffer, pH 7.4, 48 h
[8] = Drug degradation in PBS assessed as SAHA release at pH 7.4 after 48 hrs by HPLC analysis; conditions: buffer, pH 7.4, 48 h
[9] = Half life of compound in PBS buffer at pH 7.4 by HPLC analysis; type: physicochemical; how it was run: as §2
[10] = molecular target: T1, Histone deacetylase (Homo sapiens); experiment: Inhibition of HDAC in human HCT-116 cells assessed as increase in tubulin acetylation measured after 10 to 24 hrs by Western blot analysis; type: cell-based; conditions: time hrs 10-24; how it was run: as §3

| SMILES | Retention_time [1] | half-life [2] | half-life [3] | IC50 (NCI/ADR-RES) | IC50 (MCF7) | IC50 (HCT-116) | remaining at 24 h [4] | inhibition [5] | inhibition [6] | Drug degradation [7] | Drug degradation [8] | half-life [9] | inhibition [10] |
| --- | --- | --- | --- | --- | --- | --- | --- | --- | --- | --- | --- | --- | --- |
| CC(=O)O[C@H]1C(=O)[C@@]2(C)[C@H]([C@H](OC(=O)c3ccccc3)[C@]3(O)C[C@H](OC(=O)[C@H](OC(=O)CCC(=O)ONC(=O)CCCCCCC(=O)Nc4ccccc4)[C@@H](NC(=O)c4ccccc4)c4ccccc4)C(C)=C1C3(C)C)[C@]1(OC(C)=O)CO[C@@H]1C[C@@H]2O | 15.06 min | 30 min | 30 min | 4020 nM | 62.4 nM | 144 nM | > 85% |  |  |  |  |  |  |
| CC(=O)O[C@H]1C(=O)[C@@]2(C)[C@H]([C@H](OC(=O)c3ccccc3)[C@]3(O)C[C@H](OC(=O)[C@H](OC(=O)CNC(=O)ONC(=O)CCCCCCC(=O)Nc4ccccc4)[C@@H](NC(=O)c4ccccc4)c4ccccc4)C(C)=C1C3(C)C)[C@]1(OC(C)=O)CO[C@@H]1C[C@@H]2O | 14.62 min | 30 min | 30 min | 1380 nM | 1.5 nM | 9.55 nM | > 85% | Active | Active | 50.3% | 56.8% | 120 min | Active |
| CC(=O)O[C@H]1C(=O)[C@@]2(C)[C@H]([C@H](OC(=O)c3ccccc3)[C@]3(O)C[C@H](OC(=O)[C@H](OC(=O)CCC(=O)O)[C@@H](NC(=O)c4ccccc4)c4ccccc4)C(C)=C1C3(C)C)[C@]1(OC(C)=O)CO[C@@H]1C[C@@H]2O | 13.63 min |  |  |  |  |  |  |  |  |  |  |  |  |
| O=C(CCCCCCC(=O)Nc1ccccc1)NO [VORINOSTAT] | 8.42 min |  |  |  |  |  |  |  |  |  |  |  |  |
| CC(=O)O[C@H]1C(=O)[C@@]2(C)[C@H]([C@H](OC(=O)c3ccccc3)[C@]3(O)C[C@H](OC(=O)[C@H](O)[C@@H](NC(=O)c4ccccc4)c4ccccc4)C(C)=C1C3(C)C)[C@]1(OC(C)=O)CO[C@@H]1C[C@@H]2O [PACLITAXEL] | 13.81 min |  |  | > 10000 nM | < 1.5 nM |  |  | Active | Active |  |  |  | Active |

Source: ChEMBL document CHEMBL4665631, “Synthesis and biological evaluation of paclitaxel and vorinostat co-prodrugs for overcoming drug resistance in cancer therapy in vitro” (Bioorg Med Chem, 2019)
